XBP1 UPR activ – adaptive UPR (XBP1) activation | CHO-XBP1 luciferase reporter, IRE1-XBP1 UPR activation, luminescence; percent of tunicamycin response, DMSO as zero | activation, % at 20 µM | 330,000 tested, 0.33% active | AID 463104;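 active means versus positive control, 20 µM dose yields 30% or more activation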;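 further: 100% = tunicamycin at 10 µg/mL and 0% = DMSO only wells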
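Material: CHO-XBP1 cells stably carrying IRE1-XBP1-driven luciferase reporter | Medium: F12 with 10% serum | Compound dosing: 20 µM single concentration, DMSO 1% | Incubation: Overnight seeding at 37 °C, 6 h compound treatment at 37 °C | Detection: Steady-Glo luminescence read | Read-out basis: % activation of reporter signal versus tunicamycin and DMSO controls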
CHOP UPR activ – apoptotic UPR (CHOP) activation; CHO-CHOP luciferase reporter, luminescence; percent of tunicamycin response over DMSO baseline; AID 449763; activation, % at 10 µM; 330,000 tested, 0.34% active;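 active means at 10 µM dose, activation of 40% or more, normalized to positive control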;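 further: 100% = tunicamycin at 10 µg/mL and 0% = DMSO alone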
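System: CHO-CHOP luciferase reporter cell line | Buffer or medium: F12 medium containing 10% fetal bovine serum | Doses: One dose, 10 µM in 0.5% DMSO | Times: 6 h compound exposure at 37 °C after overnight seeding | Signal: Luciferase luminescence | Read-out: % activation vs tunicamycin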
SKKanGAS inh – inhibitors of SKKanGAS S. pyogenes growth in kanamycin (SK-promoter or general growth effect); BacTiter-Glo, 6 h; inhibition, % at 7.5 µM; 300,000 tested, 1.3% active; AID 1662;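 active means mean replicate score, as percent of positive control median, at least 50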;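 further: strain carries kanamycin resistance gene driven by streptokinase promoter and grows in 40 µg/ml kanamycin; loss of luminescence reflects streptokinase promoter inhibition or plain growth inhibition; 0% = median of DMSO wells and 100% = positive control at its reference dose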
CSC inhib – cancer stem cell inhibition; cancer stem cell-like cells viability, luminescence; inhibition, % at 7.5 µM; 300,000 tested, 1.1% active; AID 2717; in the data active means inhibition above about 75%; tested in HMLE shEcad cells
Beta cell apopt – blocks beta cell apoptosis | INS-1E cytokine-induced death, ATP luminescence, 48 h; percent of positive-control rescue, neutral wells zero | 300,000 tested, 0.8% active | protection from apoptosis, % (no concentration beside the values);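 active means Every replicate reaches about 75%, or at least half do and their mean reaches it too, limit read from the data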;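 further: 0% = cytokine-treated negative control wells and 100% = positive control rescue; higher means more ATP so stronger rescue from cytokine killing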
Mdm2-MdmX inh – inhibitors of human Mdm2/MdmX interaction; O15151+Q00987; SaOS-2 split-luciferase Mdm2/MdmX complementation, luminescence; inhibition, % at 8 µM; 330,000 tested, 3% active; AID 485346;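 active means inhibition of at least 50% at 8 µM in the primary screen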
Target sequence (O15151 whole entry, looked up): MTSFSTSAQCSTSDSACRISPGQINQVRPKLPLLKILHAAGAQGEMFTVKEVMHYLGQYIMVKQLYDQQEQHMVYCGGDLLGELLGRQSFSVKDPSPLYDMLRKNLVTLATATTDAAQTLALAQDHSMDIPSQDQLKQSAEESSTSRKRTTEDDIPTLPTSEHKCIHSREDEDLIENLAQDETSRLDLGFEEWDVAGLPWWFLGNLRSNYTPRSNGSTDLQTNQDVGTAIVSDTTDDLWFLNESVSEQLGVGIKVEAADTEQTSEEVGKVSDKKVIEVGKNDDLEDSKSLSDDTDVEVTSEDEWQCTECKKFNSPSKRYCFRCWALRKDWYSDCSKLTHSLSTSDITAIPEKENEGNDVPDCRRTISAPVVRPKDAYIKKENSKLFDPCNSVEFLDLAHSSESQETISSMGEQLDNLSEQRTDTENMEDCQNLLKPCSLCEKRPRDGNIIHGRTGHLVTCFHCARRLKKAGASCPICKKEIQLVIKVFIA
Target sequence (Q00987 whole entry, looked up): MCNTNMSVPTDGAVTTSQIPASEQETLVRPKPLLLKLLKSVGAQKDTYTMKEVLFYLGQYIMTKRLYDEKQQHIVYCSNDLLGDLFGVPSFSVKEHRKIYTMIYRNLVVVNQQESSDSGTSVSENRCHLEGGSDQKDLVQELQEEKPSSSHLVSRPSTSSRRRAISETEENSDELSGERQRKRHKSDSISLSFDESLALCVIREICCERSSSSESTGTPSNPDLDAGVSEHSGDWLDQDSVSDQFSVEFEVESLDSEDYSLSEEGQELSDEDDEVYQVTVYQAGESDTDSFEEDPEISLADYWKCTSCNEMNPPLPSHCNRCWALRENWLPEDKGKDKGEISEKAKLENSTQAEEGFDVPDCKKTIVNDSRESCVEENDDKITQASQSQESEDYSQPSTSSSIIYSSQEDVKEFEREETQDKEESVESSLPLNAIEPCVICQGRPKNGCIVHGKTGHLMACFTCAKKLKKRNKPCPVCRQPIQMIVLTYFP
Active calls of the source: *; ? = inconclusive; / = no result given. An excerpt weighted towards active compounds, which were near 4.8% of everything screened.

SMILES | XBP1 UPR activ | CHOP UPR activ | SKKanGAS inh | CSC inhib | Beta cell apopt | Mdm2-MdmX inh
COc1ccc(COC(=O)c2ccc(Cl)c(S(=O)(=O)N3CC(C)OC(C)C3)c2)cc1 (stereo not given) | -3 | 1 | -8 | -3 | / | 9
CC(=O)c1c(C)oc2c1C(=O)c1ccccc1C2=O | / | / | 10 | 83* | 96* | /
O=C(O)c1cccc2c(-c3ccccc3)c(-c3ccccc3)[nH]c12 | 1 | -2 | 59* | 41 | -5 | 3
COc1ccc(Cl)cc1NC(=O)CN(C)C(=O)c1cc2c(s1)CCC(C)C2 (stereo not given) | -3 | 1 | 29 | -14 | 2 | 30
C#CCN(CC=C)C(=O)c1ccc2nc(C3CCCCC3)oc2c1 | -2 | 5 | 2 | -6 | / | -8
CC1=CC(C)(C)N(C(=O)CSc2nnc(-c3ccc(C)cc3)o2)c2ccc(C)cc21 | -3 | -1 | 13 | / | 82* | 40
COc1ccccc1-c1cnn2c(NCCc3ccccc3)cc(C)nc12 | -3 | 1 | 3 | 10 | -1 | -30
CN1CCN(c2nc3c(c(=O)[nH]c(=O)n3C)n2CCSc2nc3ccccc3s2)CC1 | 1 | 0 | -4 | -1 | -2 | 1
O=C(Oc1cccc2cccnc12)c1ccco1 | 4 | 0 | 35 | 9 | -1 | -17
O/N=C/c1ccnc(SCc2ccc(Cl)cc2)n1 | 1 | 2 | 4 | 80* | / | 16
CC(=O)Nc1c(C)nn(-c2ccc([N+](=O)[O-])cc2)c1C | 0 | -1 | -2 | 1 | -5 | 13
Nc1c(C(=O)OCC2CCCO2)c2nc3ccccc3nc2n1-c1ccc2c(c1)OCCO2 (stereo not given) | -7 | -4 | 7 | -7 | 10 | 29
CC(C)CN(C(=O)COC(=O)c1nc(Cl)ccc1Cl)c1c(N)n(Cc2ccccc2)c(=O)[nH]c1=O | -5 | 1 | 1 | -1 | -2 | 29
O=c1c(Cl)c2oc3ccccc3nc-2c2ccccc12 | 8 | 2 | ? | 6 | 86* | 12
N#Cc1ncc(Cc2ccccc2)nc1C#N | 2 | 60* | 12 | 42 | -6 | 47
C#CC[N+](C)(C)CCCCCCCC | -4 | -1 | -6 | 10 | 0 | 23
CCN(CC)c1ccc(S(=O)(=O)N2CCOCC2)cc1NC(=O)COC(=O)c1cccnc1SC | 3 | 0 | -1 | 4 | 1 | -11
COc1cc(/C=C/C(=O)OCC(=O)c2c(N)n(C)c(=O)n(C)c2=O)ccc1O | 2 | -1 | 58* | -6 | 1 | -4
CCOC(=O)/C(C#N)=C/c1cc(C)n(-c2ccc(Br)cc2)c1C | 3 | 6 | -2 | -4 | 3 | -6
COc1ccc(C2/C=C\CN(C(=O)Nc3ccc(C(F)(F)F)cc3)CC(=O)N2Cc2ccc(F)cc2)cc1 (stereo not given) | -5 | 5 | 44 | -5 | 81* | 27
Cc1ccc(-c2nnc3n2N=C(c2ccccc2)CS3)cc1 | 6 | 0 | -10 | -1 | 5 | -1
CS(=O)(=O)c1sc2nc(-c3cccs3)cc(-c3ccccc3)c2c1N | 1 | -3 | 41 | 99* | 2 | -28
O=C(Nc1nnc(C2=COCCO2)o1)c1ccc(S(=O)(=O)N2CCCC2)cc1 | -1 | 9 | 2 | 7 | 0 | 22
O=C(Nc1ccccc1C(=O)NCc1ccccc1)C1=CSCCO1 | -4 | 0 | 30 | -7 | -11 | 16
Cc1cccc(NC(=S)NNc2cccc(Cl)c2)c1 | 2 | 3 | 14 | 57 | 0 | 11
SMILES | XBP1 UPR activ | CHOP UPR activ | SKKanGAS inh | CSC inhib | Beta cell apopt | Mdm2-MdmX inh
CCCCNC1=CC(=O)C(=O)c2ccccc21 | -2 | 2 | 1 | 8 | 99* | -11
CC1=C(C(=O)OCc2ccccc2)N2C(=O)[C@@H](NC(=O)COc3ccccc3)[C@H]2SC1 | 1 | -2 | 4 | 9 | -4 | 8
CCOc1ccc(C(=O)Nc2cccc3ncccc23)cc1Cl | 0 | 1 | -4 | 3 | 3 | -10
CC(C)(C)C(=O)C(Cl)C(=O)Nc1ccccc1 (stereo not given) | 54* | 21 | -7 | -10 | -11 | 18
S=c1[nH]nc(-c2cccs2)n1/N=C/c1cn(-c2ccccc2)nc1-c1ccccc1 | 14 | 4 | 75* | 25 | / | 7
O=C(N/N=C/c1cccc(O)c1)c1ccc(COc2ccccc2Br)cc1 | -4 | 0 | 63* | 87* | -4 | 24
Cc1ccc(S(=O)(=O)CC(=O)N2CCN(c3cccc(C(F)(F)F)c3)CC2)cc1 | -6 | 0 | 17 | -12 | -3 | -6
CCOC(=O)Cn1cc(/C=N/NC(=O)CC#N)c2ccccc21 | -1 | 0 | -15 | -7 | -4 | 22
CCCC(=Nc1ccccc1OC)C1=C(O)CC(c2ccccc2)CC1=O (stereo not given) | -2 | 0 | 3 | -3 | -1 | -11
COc1ccc(-c2sc3ccc(OC)cc3c2C#CCCO)cc1 | 2 | 2 | 97* | 99* | 7 | 11
COc1ccc(-c2cn(-c3ccc(Cl)cc3)c3[n+]2CCCCC3)cc1 | -3 | 0 | -15 | 17 | 100* | 22
CC(C)(C)c1cc(C(=O)NNc2cc(C(F)(F)F)ccc2Cl)n(Cc2ccccc2)n1 | 4 | 2 | 99* | 103* | 36 | 29
CCC(C(=O)Nc1cc(OC)c(NC(=O)c2ccccc2)cc1OC)c1ccccc1 (stereo not given) | -1 | -1 | 2 | 79* | 9 | -3
CC(C)=CCC/C(C)=C/Cc1c(O)ccc(C(=O)/C=C/c2ccc(O)cc2)c1O | 5 | 0 | 106* | 121* | -1 | 36
Cc1ccc(Sc2nc(C)c([N+](=O)[O-])c(C)c2C#N)cc1 | -1 | -1 | 21 | 58 | / | 24
CCOC(=O)c1cc(-c2ccc(/C=N\n3cnnc3)o2)ccc1Cl | 3 | 0 | -5 | -7 | -3 | 8
C=CCn1c(O)c(C2=c3ccccc3=NC2=O)c2ccccc21 | -13 | -11 | 6 | 96* | 7 | 31
CCc1ccc(-c2cc(C)no2)cc1S(=O)(=O)N1CCN(C(=O)c2ccco2)CC1 | -3 | -2 | -6 | 26 | 3 | 25
COc1ccc(NC(=O)c2cc(S(=O)(=O)N3CCCC3)ccc2C)cn1 | -1 | -2 | / | -13 | -3 | 0
CN1/C(=C/C=N/NC(=O)c2ccc([N+](=O)[O-])cc2)C(C)(C)c2ccccc21 | 2 | -1 | 8 | / | 3 | 19
Cc1oc(-c2cc(Cl)cc(Cl)c2)cc1C(=O)NCCc1ccccc1 | 0 | 0 | 51* | 49 | -5 | -3
O=C(Nc1ccc(NS(=O)(=O)c2ccccc2)cc1)c1ccc(Cl)cc1 | 3 | 1 | -8 | 18 | -2 | 43
Cc1ccc(F)c(CNC(=O)C2CCC(=O)N(CCCN3CCCC3=O)C2)c1F (stereo not given) | 1 | 3 | -4 | -7 | -4 | 17
Cn1c(Oc2ccccc2NCc2cc(Br)ccc2O)cc(=O)n(C)c1=O | -2 | 0 | 59* | 16 | 10 | 14

Assay outcomes as filed in PubChem BioAssay.
